This is an account of results in publication PMC3184254 (Nature Chemical Biology, 2011).

Molecules are shown by their SMILES. Like-named read-outs stand apart in the source and are kept apart here.

In one series the test system is cellular assays. Description: Cellular assays, comparison with BIX01294. Conditions: Supplementary Fig. 1. The series is classed as cell-based.
The target of a further series is T1, G9a (Homo sapiens, UniProt Q96KQ7).
T1 sequence (Q96KQ7 1-1210): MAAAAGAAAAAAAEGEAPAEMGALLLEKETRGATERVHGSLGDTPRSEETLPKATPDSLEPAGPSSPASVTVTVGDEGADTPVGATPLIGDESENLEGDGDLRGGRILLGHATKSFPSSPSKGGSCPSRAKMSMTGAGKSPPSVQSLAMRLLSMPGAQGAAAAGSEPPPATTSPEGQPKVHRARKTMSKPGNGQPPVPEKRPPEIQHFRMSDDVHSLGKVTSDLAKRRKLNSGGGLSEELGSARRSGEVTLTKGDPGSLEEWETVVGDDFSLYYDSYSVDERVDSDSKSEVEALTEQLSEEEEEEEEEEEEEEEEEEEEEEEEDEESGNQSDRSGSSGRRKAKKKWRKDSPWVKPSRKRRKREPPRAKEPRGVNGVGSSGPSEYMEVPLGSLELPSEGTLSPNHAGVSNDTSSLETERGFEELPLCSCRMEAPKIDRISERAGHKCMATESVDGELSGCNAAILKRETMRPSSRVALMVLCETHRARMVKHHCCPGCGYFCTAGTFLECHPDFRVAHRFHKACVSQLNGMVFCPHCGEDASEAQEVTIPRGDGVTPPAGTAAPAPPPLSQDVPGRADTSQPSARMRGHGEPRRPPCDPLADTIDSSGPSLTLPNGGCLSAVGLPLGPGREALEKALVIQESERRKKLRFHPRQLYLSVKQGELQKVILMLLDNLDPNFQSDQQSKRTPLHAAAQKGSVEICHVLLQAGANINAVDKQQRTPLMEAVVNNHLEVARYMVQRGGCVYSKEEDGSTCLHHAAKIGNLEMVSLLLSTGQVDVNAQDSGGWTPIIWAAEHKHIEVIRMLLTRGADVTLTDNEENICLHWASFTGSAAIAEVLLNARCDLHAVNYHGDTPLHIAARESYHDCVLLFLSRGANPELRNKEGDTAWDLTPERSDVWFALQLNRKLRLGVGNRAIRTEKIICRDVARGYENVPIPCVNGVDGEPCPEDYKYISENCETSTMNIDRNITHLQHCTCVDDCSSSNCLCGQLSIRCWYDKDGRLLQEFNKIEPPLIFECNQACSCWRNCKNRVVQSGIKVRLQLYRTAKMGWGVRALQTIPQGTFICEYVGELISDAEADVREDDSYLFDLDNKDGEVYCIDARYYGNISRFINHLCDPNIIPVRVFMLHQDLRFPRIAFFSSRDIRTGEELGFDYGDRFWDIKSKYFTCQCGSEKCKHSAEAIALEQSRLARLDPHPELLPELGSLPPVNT
Description: SAHH-coupled assay, G9a. The series is classed as biochemical.

A further series has as its target GLP (Homo sapiens, UniProt Q9H9B1). Description: SAHH-coupled assay, GLP. The series is classed as biochemical.
Another series addresses SUV39H2 (Homo sapiens, UniProt Q9H5I1). Description: SAHH-coupled assay, SUV39H2. Particulars: SAHH-coupled assay. It is filed as biochemical. In short, it runs like this: (§1)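 A fluorescence-based coupled assay used S-adenosyl-L-homocysteine hydrolase to follow conversion of cofactor SAM to SAH by the methyltransferase. IC50 values are the average of at least two separate experiments.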

For another series, the target named is T2, SETD7 (Homo sapiens, UniProt Q8WTS6).
T2 sequence (Q8WTS6 1-366): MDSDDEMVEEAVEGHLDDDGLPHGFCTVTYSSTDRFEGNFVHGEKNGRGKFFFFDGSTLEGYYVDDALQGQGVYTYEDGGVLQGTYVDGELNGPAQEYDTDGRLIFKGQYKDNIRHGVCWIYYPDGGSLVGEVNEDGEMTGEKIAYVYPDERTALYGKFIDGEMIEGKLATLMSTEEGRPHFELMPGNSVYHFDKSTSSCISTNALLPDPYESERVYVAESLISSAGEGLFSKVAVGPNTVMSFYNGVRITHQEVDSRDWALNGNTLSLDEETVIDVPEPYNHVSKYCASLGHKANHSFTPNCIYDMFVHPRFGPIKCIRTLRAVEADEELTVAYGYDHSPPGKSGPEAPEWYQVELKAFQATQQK
Description: SAHH-coupled assay, SETD7. The series is classed as biochemical. Conditions: SAHH-coupled assay. The gist of the method: as §1

Another series addresses T3, SETD8 (Homo sapiens, UniProt Q9NQR1).
T3 sequence (Q9NQR1 1-393): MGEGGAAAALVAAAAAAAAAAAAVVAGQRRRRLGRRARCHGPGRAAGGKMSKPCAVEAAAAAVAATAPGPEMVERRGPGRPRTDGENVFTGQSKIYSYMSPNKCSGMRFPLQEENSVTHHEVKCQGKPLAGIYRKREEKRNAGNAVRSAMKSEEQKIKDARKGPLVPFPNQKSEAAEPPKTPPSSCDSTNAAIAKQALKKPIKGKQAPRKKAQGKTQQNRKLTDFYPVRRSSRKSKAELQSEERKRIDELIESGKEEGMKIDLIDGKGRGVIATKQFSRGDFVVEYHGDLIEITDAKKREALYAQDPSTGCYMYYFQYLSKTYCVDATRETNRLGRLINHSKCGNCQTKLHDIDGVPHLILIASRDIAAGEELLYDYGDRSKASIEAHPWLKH
Put plainly: SAHH-coupled assay, SETD8. Conditions: SAHH-coupled assay. The series is classed as biochemical. The gist of the method: as §1

Another series has as its target PRMT3 (Homo sapiens, UniProt O60678). Description: SAHH-coupled assay, PRMT3. The series is classed as biochemical. Conditions: SAHH-coupled assay. The gist of the method:
as §1

The test system of the next series is panel of 24 kinases. Description: Kinase selectivity panel. The series is classed as biochemical.
Series [1] concerns H3K9me2 levels in MDA-MB-231 cells. Put plainly: H3K9me2 in-cell western, MDA-MB-231. It is filed as cell-based, human. Conditions: read-out: IC50 for reduction of H3K9me2 levels; MDA-MB-231 cells, 48 h exposure, in-cell western.
For the next series, the system named is MDA-MB-231 cells. Description: MTT assay, MDA-MB-231. The series is classed as cell-based, human. On the technique in general: Tetrazolium assays rely on reduction of a dye to a coloured formazan, in cell work by metabolically active cells.
Series [2] has as its system HSC1-EF1α-EGFP-Puromycin retrovirus in J1 mES cells. Description: Reactivation of silent EGFP retrovirus vector, flow cytometry. The series is classed as cell-based, mouse. Background: A flow cytometer gives signals particle by particle.
The test system of series [3] is retrovirus long terminal repeat and MAGEA2 promoter in mES cells. Description: Bisulfite sequencing DNA methylation in mES cells. The series is classed as cell-based, mouse. Conditions: after 10 d of treatment. The gist of the method: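 J1 mouse ES cells were grown on 0.1% gelatin in DMEM with 15% ES-qualified FBS, 4 mM L-glutamine, 0.1 mM nonessential amino acids, 1 mM pyruvate, 0.55 mM 2-mercaptoethanol and LIF. They carried a silenced HSC1 retroviral EGFP-puromycin reporter driven by the EF1a promoter.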

Series [4] concerns histone marks in MDA-MB-231 cells. Description: Quantitative MS analysis of histone modifications. It is filed as cell-based, human. Conditions: 1 μM for 48 h. In short, it runs like this:
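MDA-MB-231 cells were treated at 1 µM for 48 h. Histones were acid-extracted, derivatized with propionic anhydride and digested with trypsin. Mock and treated samples carried D0 or D5 propionyl labels. Peptides were analysed by LC-MS/MS on an Orbitrap, with all data manually verified.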

Series [5] has as its system H3K9me2 levels in J1 mES cells. Description: Cellular potency. The series is classed as cell-based. Conditions: Mus musculus, 48 h, read-out: IC50 cellular potency.
The next series concerns J1 mES cells. Put plainly: SSEA1 pluripotency marker immunostaining, flow cytometry. The series is classed as cell-based, mouse. Particulars: day 10; 2 μM.
Series [6] concerns H3K9me2 mark in bulk histones in several cell lines. Particulars: cited from earlier work.

Chain of SUV39H2 (Q9H5I1 whole entry, species assumed): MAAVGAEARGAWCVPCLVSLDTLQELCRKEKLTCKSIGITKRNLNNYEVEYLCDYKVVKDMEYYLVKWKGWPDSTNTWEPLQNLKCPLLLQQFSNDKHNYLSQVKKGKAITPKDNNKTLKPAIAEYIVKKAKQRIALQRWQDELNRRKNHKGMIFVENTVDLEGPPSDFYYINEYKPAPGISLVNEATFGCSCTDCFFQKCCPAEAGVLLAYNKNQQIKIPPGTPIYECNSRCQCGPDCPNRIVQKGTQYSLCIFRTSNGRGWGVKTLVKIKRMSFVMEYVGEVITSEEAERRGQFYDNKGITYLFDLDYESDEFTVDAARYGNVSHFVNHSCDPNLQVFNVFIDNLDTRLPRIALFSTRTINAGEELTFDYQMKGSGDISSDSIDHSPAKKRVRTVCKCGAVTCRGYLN
Chain of GLP (Q9H9B1 whole entry): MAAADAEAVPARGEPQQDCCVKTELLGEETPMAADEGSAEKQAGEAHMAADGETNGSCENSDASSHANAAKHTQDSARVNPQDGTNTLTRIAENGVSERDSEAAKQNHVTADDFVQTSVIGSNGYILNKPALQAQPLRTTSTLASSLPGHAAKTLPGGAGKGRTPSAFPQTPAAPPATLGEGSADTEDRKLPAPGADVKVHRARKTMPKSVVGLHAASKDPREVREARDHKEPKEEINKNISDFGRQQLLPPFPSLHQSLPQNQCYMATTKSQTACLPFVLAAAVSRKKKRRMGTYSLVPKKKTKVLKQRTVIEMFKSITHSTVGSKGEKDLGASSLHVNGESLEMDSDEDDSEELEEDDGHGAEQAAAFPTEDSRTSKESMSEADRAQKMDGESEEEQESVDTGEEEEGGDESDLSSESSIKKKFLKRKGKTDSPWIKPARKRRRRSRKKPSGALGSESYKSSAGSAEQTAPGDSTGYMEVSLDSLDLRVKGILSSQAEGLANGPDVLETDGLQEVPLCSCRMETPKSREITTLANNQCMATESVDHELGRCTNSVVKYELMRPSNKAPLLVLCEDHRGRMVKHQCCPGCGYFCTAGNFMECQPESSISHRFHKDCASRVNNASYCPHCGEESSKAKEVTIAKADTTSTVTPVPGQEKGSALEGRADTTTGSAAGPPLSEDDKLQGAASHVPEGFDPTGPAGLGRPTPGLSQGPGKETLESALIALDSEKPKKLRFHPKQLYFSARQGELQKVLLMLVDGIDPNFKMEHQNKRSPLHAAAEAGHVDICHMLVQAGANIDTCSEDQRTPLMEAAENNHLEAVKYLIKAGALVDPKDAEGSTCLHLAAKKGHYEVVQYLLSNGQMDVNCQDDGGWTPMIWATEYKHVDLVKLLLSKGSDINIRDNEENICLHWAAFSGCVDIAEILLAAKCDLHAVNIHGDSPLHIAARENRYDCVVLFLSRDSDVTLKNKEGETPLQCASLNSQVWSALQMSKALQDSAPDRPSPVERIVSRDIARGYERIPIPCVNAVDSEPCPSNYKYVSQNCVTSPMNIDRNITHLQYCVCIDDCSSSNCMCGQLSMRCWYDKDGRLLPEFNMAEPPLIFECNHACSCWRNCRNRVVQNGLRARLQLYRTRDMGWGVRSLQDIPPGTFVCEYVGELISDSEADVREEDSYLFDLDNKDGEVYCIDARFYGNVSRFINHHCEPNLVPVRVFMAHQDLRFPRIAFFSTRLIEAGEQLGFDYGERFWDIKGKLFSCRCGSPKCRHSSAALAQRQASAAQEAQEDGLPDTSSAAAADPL
Chain of PRMT3 (O60678 whole entry, species assumed): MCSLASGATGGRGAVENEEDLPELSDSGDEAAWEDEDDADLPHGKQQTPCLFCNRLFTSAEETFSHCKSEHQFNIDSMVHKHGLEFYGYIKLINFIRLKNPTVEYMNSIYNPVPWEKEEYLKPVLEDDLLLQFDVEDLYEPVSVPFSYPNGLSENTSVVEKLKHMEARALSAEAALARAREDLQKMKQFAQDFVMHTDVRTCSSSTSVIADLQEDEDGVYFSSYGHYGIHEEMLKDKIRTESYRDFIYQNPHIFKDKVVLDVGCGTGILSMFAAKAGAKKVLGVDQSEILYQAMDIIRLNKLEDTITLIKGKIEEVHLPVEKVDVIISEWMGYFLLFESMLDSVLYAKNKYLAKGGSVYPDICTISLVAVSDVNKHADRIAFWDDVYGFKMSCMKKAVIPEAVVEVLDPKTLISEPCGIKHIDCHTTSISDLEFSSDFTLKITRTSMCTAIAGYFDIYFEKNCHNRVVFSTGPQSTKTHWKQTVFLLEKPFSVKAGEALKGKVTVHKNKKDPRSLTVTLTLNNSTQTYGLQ

In the case of `COc1cc2c(NC3CCN(C)CC3)nc(N3CCCN(C)CC3)nc2cc1OCCOCCN(C)C` [UNC0321], in the series on cellular assays, the “potency in cellular assays relative to BIX01294” value is “less potent than BIX01294”.
In general, IC50 refers to the concentration at which inhibition is half-maximal. The term EC50 denotes the concentration that produces a half-maximal response. Turning to `COc1cc2c(N(C)C3CCN(C(C)C)CC3)nc(C3CCCCC3)nc2cc1OCCCN1CCCC1` [UNC0737], on G9a (G9a and GLP biochemical assays), the “fold less potent than UNC0638” value was above 300 fold. Moreover, the IC50 at G9a (SAHH-coupled assay) is 5 µM; against GLP it was above 10 µM; against SUV39H2 it was “inactive”; against SETD7, “inactive”; on SETD8, “inactive”; against PRMT3 it was “inactive”. For the same compound, the concentration for half-maximal inhibition (IC50) in series [1] is above 5 µM. Besides, in the series with panel of 24 kinases, the “activity against panel of 24 kinases” value is “inactive”. In addition, in the series on MDA-MB-231 cells (read-out: EC50 cellular toxicity (MTT), MDA-MB-231 cells (n = 3)), the EC50 came out at 8.7 µM. For the same compound, the “reactivation of EGFP expression” value in series [2] (500 nM, above the 36% EGFP+ cells of untreated sample) is on record as “did not reactivate EGFP expression”. The “DNA methylation of retrovirus LTR and MAGEA2 promoter” value in series [3] is “hypermethylated”.
Regarding `COc1cc2nc(N3CCCN(C)CC3)nc(NC3CCN(Cc4ccccc4)CC3)c2cc1OC` [BIX01294, reference compound], the EC50 in the series on MDA-MB-231 cells (Homo sapiens, MDA-MB-231, read-out: EC50 cellular toxicity (MTT)) was determined as 2.7 µM. Further, in series [4], the “levels of H3K9me2 by quantitative MS” value is recorded as “to a lesser extent than UNC0638 did” and the “levels of H3K9me3 by quantitative MS” value is reported as “remained constant”. Besides, the half-maximal inhibitory concentration (IC50) in series [5] worked out at 2040 nM. For the same compound, the “EGFP+ cells” value in series [2] (day 10, 2 μM, untreated 36%) is given as 53%. In addition, the “state of treated cells” value in [2] (day 12, 2 μM) is “arrested or died”. Further, the SSEA1 positive cells with J1 mES cells amounted to 65%. In addition, the “abundance of H3K9me2 mark in bulk histones” value in [6] (at 4.1 μM, several cell lines) is “reduced”. Further, the “concentration toxic to cells” value in series [6] is on record as “higher than 4.1 μM”.
